Measured values taken from ChEMBL document CHEMBL3352004, “(7-Benzyloxy-2,3-dihydro-1H-pyrrolo[1,2-a]indol-1-yl)acetic Acids as S1P1 Functional Antagonists” (ACS Med Chem Lett, 2014).
Values after ≈ are worked out from the molar mass of the structure shown.

Legend:
[1] = biological target: T1, Sphingosine 1-phosphate receptor 1 (Homo sapiens, UniProt P21453); test: Agonist activity at human S1P1 receptor assessed as cAMP accumulation by HTRF assay relative to S1P; type: functional
[2] = biological target: T1, Sphingosine 1-phosphate receptor 1; test: Agonist activity at human S1P1 receptor assessed as cAMP accumulation by HTRF assay; type: functional
Summary of the method: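 S1P1 engagement measured as cyclase activity in a homogeneous time-resolved fluorescence (HTRF) assay.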

[3] = biological target: T1, Sphingosine 1-phosphate receptor 1; test: Agonist activity at human S1P1 receptor by beta-arrestin recruitment assay
[4] = biological target: Sphingosine 1-phosphate receptor 2 (Homo sapiens, UniProt O95136); test: Agonist activity at human S1P2 receptor by beta-arrestin recruitment assay
[5] = biological target: Sphingosine 1-phosphate receptor 3 (Homo sapiens, UniProt Q99500); test: Agonist activity at human S1P3 receptor by beta-arrestin recruitment assay
[6] = biological target: T2, Sphingosine 1-phosphate receptor 4 (Homo sapiens, UniProt O95977); test: Agonist activity at human S1P4 receptor by beta-arrestin recruitment assay
T2 sequence (O95977 whole entry): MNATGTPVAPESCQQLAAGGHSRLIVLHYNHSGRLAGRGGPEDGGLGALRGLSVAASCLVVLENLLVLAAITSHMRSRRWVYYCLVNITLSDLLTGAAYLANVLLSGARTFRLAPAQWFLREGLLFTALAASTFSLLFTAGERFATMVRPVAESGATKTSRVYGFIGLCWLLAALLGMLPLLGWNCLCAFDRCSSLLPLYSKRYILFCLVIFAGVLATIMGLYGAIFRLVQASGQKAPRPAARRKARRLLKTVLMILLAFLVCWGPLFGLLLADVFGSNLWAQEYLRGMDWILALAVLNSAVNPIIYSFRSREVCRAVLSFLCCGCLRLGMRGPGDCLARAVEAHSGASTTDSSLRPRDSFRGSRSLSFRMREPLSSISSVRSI

[7] = biological target: T3, Sphingosine 1-phosphate receptor 5 (Homo sapiens, UniProt Q9H228); test: Agonist activity at human S1P5 receptor by beta-arrestin recruitment assay
[8] = biological target: T1, Sphingosine 1-phosphate receptor 1; test: Agonist activity at human S1P1 receptor by beta-arrestin recruitment assay relative to S1P
[9] = Systemic clearance in Sprague-Dawley rat at 1 mg/kg, iv; type: ADME, organism-based; design: dose 1 mg/kg, route intravenous; conditions: in vivo
[10] = Volume of distribution at steady state in Sprague-Dawley rat at 1 mg/kg, iv; type: ADME, organism-based; design: dose 1 mg/kg, route intravenous; conditions: in vivo, read-out: Vdss
[11] = Cmax in Sprague-Dawley rat at 1 mg/kg, po; type: ADME, organism-based; design: dose 1 mg/kg, route oral; conditions: in vivo
[12] = Tmax in Sprague-Dawley rat at 1 mg/kg, po; type: ADME, organism-based; design: dose 1 mg/kg, route oral; conditions: in vivo
[13] = AUC (0 to infinity) in Sprague-Dawley rat at 1 mg/kg, iv or at 1 mg/kg, po; type: ADME, organism-based; conditions: plasma
[14] = Elimination half life in Sprague-Dawley rat at 1 mg/kg, po; type: ADME, organism-based; design: dose 1 mg/kg, route oral; conditions: in vivo, read-out: beta t1/2 (converted)
[15] = Oral bioavailability in Sprague-Dawley rat at 1 mg/kg; type: ADME, organism-based; conditions: in vivo
[16] = Ratio of drug level in brain to plasma in Sprague-Dawley rat; type: ADME; conditions: read-out: BPR
Summary of the method: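 Abbreviated rat CNS distribution: a single 1.0 mg/kg oral dose, with brain and plasma drug levels measured over 6 h. Brain-to-plasma ratio derived from these levels.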

Rattus norvegicus = species: Rattus norvegicus; test: Reduction in lymphocyte count in Sprague-Dawley rat; type: functional, organism-based
Summary of the method: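 A PK/PD model relating plasma drug concentration to circulating lymphocyte counts was used to derive the plasma concentration that reduces lymphocytes by 50% (LL IC50, ng/mL).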

[17] = biological target: T4, Sphingosine 1-phosphate receptor 4 (Homo sapiens) (UniProt O95977); test: Agonist activity at human S1P4 receptor by beta-arrestin recruitment assay relative to S1P
T4 sequence (whole entry): T2 sequence (O95977 whole entry)

[18] = biological target: T3, Sphingosine 1-phosphate receptor 5; test: Agonist activity at human S1P5 receptor by beta-arrestin recruitment assay relative to S1P
[19] = Half life in human; type: ADME, organism-based; conditions: in vivo

Chain of Sphingosine 1-phosphate receptor 3 (Q99500 whole entry): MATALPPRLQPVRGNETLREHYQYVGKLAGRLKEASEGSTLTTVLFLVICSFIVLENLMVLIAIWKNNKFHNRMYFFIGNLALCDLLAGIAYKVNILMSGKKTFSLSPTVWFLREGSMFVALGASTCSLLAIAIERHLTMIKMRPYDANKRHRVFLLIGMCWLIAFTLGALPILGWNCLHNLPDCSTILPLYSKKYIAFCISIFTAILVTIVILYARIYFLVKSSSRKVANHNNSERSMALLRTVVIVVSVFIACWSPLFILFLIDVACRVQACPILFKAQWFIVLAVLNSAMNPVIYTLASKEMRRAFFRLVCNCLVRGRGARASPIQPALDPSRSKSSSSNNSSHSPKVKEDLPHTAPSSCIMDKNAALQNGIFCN
T3 sequence (Q9H228 whole entry): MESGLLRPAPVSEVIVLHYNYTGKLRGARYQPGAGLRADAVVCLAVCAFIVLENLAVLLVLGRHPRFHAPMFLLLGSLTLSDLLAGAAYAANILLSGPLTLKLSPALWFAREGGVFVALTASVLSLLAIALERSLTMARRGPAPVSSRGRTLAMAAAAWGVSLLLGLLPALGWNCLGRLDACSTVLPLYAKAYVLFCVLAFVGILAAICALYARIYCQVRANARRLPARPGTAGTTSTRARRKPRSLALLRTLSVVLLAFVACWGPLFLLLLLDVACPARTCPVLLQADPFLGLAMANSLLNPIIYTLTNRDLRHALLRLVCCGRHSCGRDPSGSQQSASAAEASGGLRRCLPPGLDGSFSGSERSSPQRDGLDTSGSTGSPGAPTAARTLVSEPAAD
T1 sequence (P21453 whole entry): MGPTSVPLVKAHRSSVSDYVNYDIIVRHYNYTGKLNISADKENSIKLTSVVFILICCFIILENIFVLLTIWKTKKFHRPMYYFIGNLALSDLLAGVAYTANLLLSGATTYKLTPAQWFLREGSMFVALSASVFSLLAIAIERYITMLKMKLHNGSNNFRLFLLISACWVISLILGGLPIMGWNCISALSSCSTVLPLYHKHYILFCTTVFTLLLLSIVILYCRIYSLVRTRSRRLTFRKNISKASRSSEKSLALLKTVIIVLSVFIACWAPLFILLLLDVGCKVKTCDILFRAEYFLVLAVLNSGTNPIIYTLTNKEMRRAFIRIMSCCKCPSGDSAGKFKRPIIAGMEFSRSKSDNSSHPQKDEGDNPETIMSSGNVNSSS
Chain of Sphingosine 1-phosphate receptor 2 (O95136 whole entry): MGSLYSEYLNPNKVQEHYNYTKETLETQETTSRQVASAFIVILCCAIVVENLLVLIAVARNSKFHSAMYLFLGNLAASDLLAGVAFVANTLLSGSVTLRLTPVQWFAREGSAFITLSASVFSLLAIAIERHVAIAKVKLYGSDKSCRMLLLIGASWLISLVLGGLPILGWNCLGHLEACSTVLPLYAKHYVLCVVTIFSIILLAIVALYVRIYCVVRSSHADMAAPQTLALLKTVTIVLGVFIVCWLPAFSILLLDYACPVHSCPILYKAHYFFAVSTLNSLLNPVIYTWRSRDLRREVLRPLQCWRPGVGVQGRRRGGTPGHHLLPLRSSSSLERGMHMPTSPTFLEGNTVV

Emax [1] [%]	EC50 [2] [nM]	EC50 [3] [nM]	EC50 [4] [nM]	EC50 [5] [nM]	EC50 [6] [nM]	EC50 [7] [nM]	Emax [8] [%]	Structure (SMILES)	also measured
108	–	–	–	–	–	–	–	O=C(O)CC1CCn2c1cc1cc(OCc3ccc(C4CCCC4)c(C(F)(F)F)c3)ccc12 (racemic)	–
–	0.067	8.6	> 10000	> 10000	> 10000	> 10000	–	CC(C)Oc1ccc(COc2ccc3c(c2)cc2n3CCC2CC(=O)O)cc1C(F)(F)F (single isomer, unassigned; enantiomer 1) [listing 1 of 2 here]	–
107	–	–	–	–	–	–	108	CC(C)Oc1ccc(COc2ccc3c(c2)cc2n3CCC2CC(=O)O)cc1C(F)(F)F (single isomer, unassigned; enantiomer 1) [listing 2 of 2 here]	–
–	0.64	40	> 10000	> 10000	> 10000	> 10000	–	CC(C)Oc1ccc(COc2ccc3c(c2)cc2n3CCC2CC(=O)O)cc1C(F)(F)F (single isomer, unassigned; enantiomer 2) [listing 1 of 2 here]	–
116	–	–	–	–	–	–	104	CC(C)Oc1ccc(COc2ccc3c(c2)cc2n3CCC2CC(=O)O)cc1C(F)(F)F (single isomer, unassigned; enantiomer 2) [listing 2 of 2 here]	–
–	0.041	2.5	> 10000	> 10000	570	107	–	O=C(O)CC1CCn2c1cc1cc(OCc3ccc(C4CCCC4)c(C(F)(F)F)c3)ccc12 (stereo in doubt; 12a) [listing 1 of 2 here]	clearance [9]: 1.2 mL/min/kg; Vd [10]: 0.986 L/kg; Cmax [11]: 526 ng/mL; Tmax [12]: 2.67 h; AUC(0-inf) [13]: 5430 ng·h/mL; half-life [14]: 9.16 h; bioavailability [15]: 39%; Kp [16]: 0.53; IC50 (Rattus norvegicus): 0.0241 µg/mL (≈ 0.0527 µM)
97	–	–	–	–	–	–	105	O=C(O)CC1CCn2c1cc1cc(OCc3ccc(C4CCCC4)c(C(F)(F)F)c3)ccc12 (stereo in doubt; 12a) [listing 2 of 2 here]	Emax [17]: 47%; Emax [18]: 83%
–	0.32	20	> 10000	> 10000	420	81	–	O=C(O)CC1CCn2c1cc1cc(OCc3ccc(C4CCCC4)c(C(F)(F)F)c3)ccc12 (stereo in doubt; 12b) [listing 1 of 2 here]	–
100	–	–	–	–	–	–	100	O=C(O)CC1CCn2c1cc1cc(OCc3ccc(C4CCCC4)c(C(F)(F)F)c3)ccc12 (stereo in doubt; 12b) [listing 2 of 2 here]	Emax [17]: 49%; Emax [18]: 59%
–	0.13	11	> 10000	> 10000	> 10000	410	–	CC(C)Oc1ccc(COc2ccc3c(c2)cc2n3CCC2CC(=O)O)cc1C#N (stereo in doubt; 19a) [listing 1 of 2 here]	clearance [9]: 2.18 mL/min/kg; Vd [10]: 0.732 L/kg; Cmax [11]: 569 ng/mL; Tmax [12]: 2 h; AUC(0-inf) [13]: 3990 ng·h/mL; half-life [14]: 3.99 h; bioavailability [15]: 49.8%; Kp [16]: 0.016; IC50 (Rattus norvegicus): 0.21 µg/mL (≈ 0.519 µM)
98	–	–	–	–	–	–	128	CC(C)Oc1ccc(COc2ccc3c(c2)cc2n3CCC2CC(=O)O)cc1C#N (stereo in doubt; 19a) [listing 2 of 2 here]	Emax [18]: 54%
–	1.5	160	> 10000	> 10000	> 10000	9800	–	CC(C)Oc1ccc(COc2ccc3c(c2)cc2n3CCC2CC(=O)O)cc1C#N (stereo in doubt; 19b) [listing 1 of 2 here]	–
104	–	–	–	–	–	–	122	CC(C)Oc1ccc(COc2ccc3c(c2)cc2n3CCC2CC(=O)O)cc1C#N (stereo in doubt; 19b) [listing 2 of 2 here]	Emax [18]: 133%
–	–	–	–	–	–	–	–	CCCCCCCCc1ccc(CCC(N)(CO)CO)cc1 [FINGOLIMOD]	half-life [19]: 89 h
